Most compounds without a hit are left out; they make up all but 2.3% or so of the library.
TRPC4 agonist – activators of mouse TRPC4 channel; HEK293 TRPC4beta/mu-opioid, Fluo4 calcium fluorescence; stronger effect = higher value; B-score at 10 µM; 310,000 tested, 0.49% active;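 active = B-score above 5 SD of library B-scores, and initial fluorescence ratio not above library mean plus 5 SD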;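 also: positive B-score marks a calcium rise read as TRPC4 activation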
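Material: HEK293 stable line with TRPC4beta plus mu-opioid receptor; technique: Fluo4 calcium-sensitive dye fluorescence, kinetic, 1 Hz baseline; timing: Fluo4 dye loading 45 min at room temperature, 110 s recording; controls: assay buffer as low control, maximal DAMGO as high control; read-out: integrated baseline-normalised fluorescence ratio, converted to per-well B score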
TRPC6 inhibitor – mouse TRPC6 channel inhibition; Q61143; HEK293-TRPC6, membrane potential dye, ACh-evoked depolarization; stronger effect = lower value; B-score at 10 µM; 310,000 tested, 1.1% active;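 active = B-score under library mean minus 3 SD, initial fluorescence not abnormally high, positive integrated signal ratio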;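 also: B-score derived from integrated fluorescence ratio over the kinetic read; more negative B-score means stronger inhibition of depolarization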
TRPC4 PAM – allosteric potentiators of mouse TRPC4 channel; Q9QUQ5; HEK293 TRPC4beta/mu-opioid, DAMGO EC20, Fluo-4 Ca2+ flux; stronger effect = higher value; B-score at 10 µM; 310,000 tested, 0.42% active; AID 2227;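 active = B-score of calcium response area above 5 SD of library B-scores, with initial fluorescence ratio within 5 SD of library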;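 also: B-score of integrated fluorescence ratio over time as area under calcium response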
TRPC4 block – blocks the mouse TRPC4 cation channel. B-score at 10 µM. HEK293 TRPC4beta/mu-opioid, DAMGO-evoked Fluo4 calcium flux; stronger effect = lower value. 300,000 tested, 0.39% active. Q9QUQ5;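 active = B-score over 3 SD under the library average, no early fluorescence shift, positive overall ratio signal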
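System: stable TRPC4beta/mu-opioid receptor HEK293 cells; Dosing: single-point compound dosing; Measured by: Fluo4 Ca2+ flux fluorescence; Read-out basis: per-well B score of integrated baseline-normalized Fluo4 ratio.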
TRPC6 act – activates the mouse TRPC6 cation channel | HEK293-TRPC6 membrane potential dye fluorescence; stronger effect = higher value | B-score at 10 µM | 310,000 tested, 0.13% active | AID 2550;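 active = B-score of the integrated fluorescence ratio above library mean plus 3 SD, and starting fluorescence ratio within library mean plus 5 SD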;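 also: higher score means more depolarization so channel activation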
* = called active by the depositor; i = inactive.

SMILES	TRPC4 agonist	TRPC6 inhibitor	TRPC4 PAM	TRPC4 block	TRPC6 act
CCN(CC)S(=O)(=O)c1ccc(NC(=O)CCC2CCCCC2)cc1	i	i	i	i	i
CCCc1ccc(S(=O)(=O)N(C)S(=O)(=O)c2ccc(F)cc2)cc1	i	i	i	i	i
CC(=O)N1CCN(c2ccc(NS(=O)(=O)c3ccc(C)cc3)cc2)CC1	i	i	i	i	i
CCCCCN1CN(S(=O)(=O)c2cccs2)c2nc3ccccc3nc21	i	i	i	i	i
C=CCOc1cccc(C(=O)/C=C2/C(=O)Nc3ccccc32)c1	i	i	i	i	i
Cc1cc(NC(=O)Nc2cccc(Cl)c2)n(-c2ccccn2)n1	i	-5.2*	i	i	i
COc1ccc(CC(O)CC2c3c(cc4c(c3OC)OCO4)CCN2C)cc1 (stereo not given)	58*	i	i	-6*	i
CC1(C)CC(=O)C(C=NCCc2ccccn2)=C(O)C1	50*	i	i	i	i
CCc1cccc(OCC(=O)Nc2ccc(C(=O)O)cc2NC(=O)COc2cccc(CC)c2)c1	i	i	i	-8*	i
COc1ccc(OCC(=O)NC(=S)Nc2ccccc2F)cc1	i	i	i	i	i
CCOC(=O)c1sc(NC(=O)C2CC(=O)N(c3ccc(OCC)cc3)C2)nc1C (stereo not given)	i	i	i	i	i
OC(C#CCN1CCOCC1)c1cccs1 (stereo not given)	77*	i	i	i	i
CN(C)C(CNC(=O)c1ccc(Br)cc1)c1ccco1 (stereo not given)	63*	i	i	i	i
Cc1ccsc1C(=O)NC1CCCN(Cc2ccc(Cl)cc2)C1 (stereo not given)	75*	i	i	i	i
CN(C)C(CNC(=O)c1ccc(NC(=O)c2cccs2)cc1)c1ccccc1 (stereo not given)	i	i	i	i	i
O=C(Nc1nc2ccccc2n1CCN1CCCCC1)c1ccc(Cl)cc1	i	i	i	i	i
O=C(NCCCNC(=O)c1ccc(F)cc1)c1ccc(F)cc1	i	i	i	i	i
COc1ccc(NC(=O)CN(C)C(=O)Cc2c(C)nc3ccccc3c2C)cc1	i	i	i	i	i
COC(=O)c1sccc1NC(=S)N1CCN(C)CC1	50*	i	i	i	i
COc1ccc2c(C)c(CCC(=O)NCCCN3CCCC3=O)c(=O)oc2c1C	i	i	i	-6*	i
CCn1c(CN2CCN(Cc3ccc(C)cc3)C(CCO)C2)nc2ccccc21 (stereo not given)	172*	i	i	i	i
CN1CCN(c2ccc(CNS(=O)(=O)c3ccccc3)cc2)CC1	i	i	i	i	i
COc1ccc(CN=Cc2[nH]c3ccc(Br)c(Cl)c3c2O)cc1	i	i	i	i	16*
O=c1cc2c(nn1Cc1ccc(F)cc1)-c1ccccc1CC2	i	i	11*	-7*	i
Cc1nn(-c2ccccc2)c2c1C(=O)N(Cc1ccccc1)C(=O)C(C)(C)C2	i	i	i	i	i
O=S(=O)(Nc1ncccn1)c1ccc(NS(=O)(=O)c2cc(Cl)ccc2Cl)cc1	i	i	i	i	i
Cc1nn(-c2ccccc2)c(Cl)c1CN(C(=O)CCl)c1cccc2ccccc12	i	i	i	-7*	i
CC1CC(C)CN(CCC(=O)Nc2ccc(Br)cc2)C1 (stereo not given)	44*	i	i	i	i
Cc1ccccc1NC1=C/C(=N\S(=O)(=O)c2ccc(C(=O)O)cc2)c2ccccc2C1=O	i	i	i	i	i
COc1ccc(OC)c2c(C)cc(N3CCN(C(=O)c4ccc(C)cc4)CC3)nc12	i	i	i	i	i

Screening data deposited in PubChem BioAssay by Johns Hopkins Ion Channel Center.
